Hits are enriched below; roughly 5.9% of the tested compounds scored in any of these assays.
IDH1 mut inh: inhibitors of human IDH1 R132H | IDH1 R132H reductase, diaphorase/resazurin fluorescence, 60 min | inhibition, % at 10 µM | hit rate 0.18% among 70,000; in the data active = inhibition above about 34%; inconclusive = no clear call, values can overlap the other calls; inactive = below about 11%;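 also: 0% = DMSO and 100% = no enzyme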
Target sequence (O75874 whole entry R132H): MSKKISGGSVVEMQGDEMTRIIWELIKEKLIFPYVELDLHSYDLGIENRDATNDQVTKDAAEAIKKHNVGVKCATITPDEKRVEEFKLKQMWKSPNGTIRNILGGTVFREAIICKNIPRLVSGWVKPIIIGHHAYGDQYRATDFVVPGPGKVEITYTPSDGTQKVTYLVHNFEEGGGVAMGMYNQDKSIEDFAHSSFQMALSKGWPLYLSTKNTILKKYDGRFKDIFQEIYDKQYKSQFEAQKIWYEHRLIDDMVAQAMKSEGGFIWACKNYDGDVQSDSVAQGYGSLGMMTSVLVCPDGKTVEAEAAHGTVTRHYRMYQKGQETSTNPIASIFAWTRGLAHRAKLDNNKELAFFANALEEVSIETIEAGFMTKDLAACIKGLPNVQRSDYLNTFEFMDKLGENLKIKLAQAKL
Tcruzi prolif: T. cruzi proliferation inhibition; T. cruzi beta-gal in NIH3T3, GalScreen luminescence, 90 h; inhibition, % at 8.34 µM; hit rate 5.9% among 77,000;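 active = mean inhibition above about 93%, with at least 55% of replicates each passing it, limit read from the data, passing the limit was not always enough; inconclusive = only one of those two conditions holds; inactive = neither condition holds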
KDM4C inh: inhibitors of human demethylase GASC-1 KDM4C. inhibition, % at 12.5 µM. Q9H3R0. hit rate 0.15% among 96,000. GST-KDM4C 2-372, H3K9me3 peptide, LANCE TR-FRET;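 active = mean replicate inhibition above about 25%, with at least 55% of replicates also reaching it, limit read from the data, passing the limit was not always enough; inconclusive = only one of those two conditions met; inactive = neither condition met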
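Compound: one test concentration per compound; Material: GST-GASC-1 enzyme fragment 2-372; Amount: GASC-1 enzyme at 10 nM final in reaction; Also added: H3K9me3 peptide substrate, Fe(II), 2-oxoglutarate; Technique: LANCE TR-FRET; Times: 30 min demethylation and 1 h detection at room temperature.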
Pf Dd2 inh: P. falciparum Dd2 growth inhibition | activity change, % at 10 µM | hit rate 2.3% among 94,000 | SYBR Green, 72 h; active compounds read low | AID 1159554; in the data active = activity change below about -80%; inconclusive = no clear call, values can overlap the other calls
An asterisk follows results filed as active; ? = inconclusive; . = no result shown.

SMILES	IDH1 mut inh	Tcruzi prolif	KDM4C inh	Pf Dd2 inh
Fc1cccc(Cl)c1CN1CCN(CCCNc2ncnc3scc(-c4ccccc4)c23)CC1	-3	.	.	.
O=S(=O)(NC1CCN(Cc2ccc(OCCO)cc2)CC1)c1cc(Cl)ccc1Cl	37*	.	.	.
Cc1oc(S(=O)(=O)N2CCOCC2)cc1-c1nc(-c2ccc(C(C)(C)C)cc2)no1	1	.	.	.
COc1ccc(S(=O)(=O)N(C)C[C@H]2OCCCC[C@H](C)Oc3ccc(NC(=O)Nc4ccccc4)cc3C(=O)N([C@@H](C)CO)C[C@H]2C)cc1	.	49	0	-83*
O=C(OCC1OC(Oc2ccc(O)cc2COC(=O)C2(O)C(O)CCC(=O)C2O)C(O)C(O)C1O)c1ccccc1 (stereo not given)	36*	.	.	.
CC(C)CC#Cc1ccc2c(c1)O[C@H](CN(C)C(=O)C1CC1)[C@H](C)CN([C@@H](C)CO)S2(=O)=O	.	94	-1	-44
C[C@H]1CN([C@@H](C)CO)C(=O)c2cccc(NS(=O)(=O)c3cn(C)cn3)c2O[C@H]1CN(C)C(=O)Nc1ccc(C(F)(F)F)cc1	-6	-90	5	-85*
CCCN(C)C[C@H]1OCCCC[C@H](C)Oc2ccc(NC(=O)c3ccncc3)cc2C(=O)N([C@H](C)CO)C[C@H]1C	.	-2	0	-86*
C[C@@H]1CN([C@H](C)CO)C(=O)c2cccc(NS(=O)(=O)c3cn(C)cn3)c2O[C@@H]1CN(C)C(=O)Nc1ccc(C(F)(F)F)cc1	3	-84	7	-9
COc1cc(NC(=O)C(C)Oc2ccc(Cl)cc2Cl)c(C(=O)O)cc1OC (stereo not given)	1	.	.	.
O=C(CCCCCC(=O)NN=C1CCCC1)NO	0	.	.	.
CCCC(=O)N1CC2(C1)CN(S(=O)(=O)c1ccc(C)cc1)[C@@H](CO)c1[nH]c3cc(OC)ccc3c12	.	.	0	-87*
CN(C)C(=O)C[C@@H]1C[C@H]2c3cc(NC(=O)C4CCC4)ccc3O[C@H]2[C@H](CO)O1	52*	-13	36*	2
CO[C@H]1CN(C)C(=O)c2cc(NC(=O)c3ccccc3F)ccc2OC[C@H](C)N(C(=O)c2ccccc2F)C[C@H]1C	0	86	0	-87*
C[C@@H]1CCCCO[C@H](CN(C)Cc2ccc(C(F)(F)F)cc2)[C@H](C)CN([C@@H](C)CO)C(=O)c2cc(NC(=O)CCCN(C)C)ccc2O1	2	66	2	-89*
CC(C)=CCc1c(O)ccc2c(=O)c(-c3ccc(O)cc3)coc12	1	.	.	.
O=C(CSC1=NCCN1)C1COc2ccccc2O1 (stereo not given)	39*	.	.	.
CN(C)C(=O)C[C@H]1C[C@@H]2c3cc(N(C)C)ccc3O[C@@H]2[C@@H](CO)O1	-13	-11	33*	0
C[C@H](CO)N1C[C@H](C)[C@@H](CN(C)Cc2ccc(C(=O)Nc3ccccc3N)cc2)Oc2ccc(NS(=O)(=O)c3ccccc3)cc2CC1=O	-1	62	-2	-83*
O=S(=O)(Cc1ccccc1)N1CCCCN2[C@H](C1)[C@@H](c1ccc(-c3ccc(F)cc3)cc1)[C@@H]2CO	.	86	-3	1
Cc1ccc(S(=O)(=O)N(C)C[C@@H]2OCCCC[C@H](C)Oc3ccc(NC(=O)Nc4cccc5ccccc45)cc3C(=O)N([C@H](C)CO)C[C@H]2C)cc1	1	.	1	-82*
COc1ccc2c3c(n(C)c2c1)[C@@H](CO)N(C(=O)c1ccccn1)CC31CCN(C)CC1	.	.	0	-37
O=C(NO)c1ccc(C(=O)N/N=C/c2ccccc2O)cc1	0	.	.	.
C[C@@H]1CN([C@H](C)CO)C(=O)c2cccc(NC(=O)CCCCCC(=O)Nc3ccccc3N)c2O[C@@H]1CN(C)C(=O)Nc1ccc(F)cc1	.	.	0	-86*
COc1ccc2c3c(n(C)c2c1)[C@@H](CO)N(Cc1ccc(Cl)cc1)CC31CCN(CC2CC2)CC1	.	.	2	-91*
SMILES	IDH1 mut inh	Tcruzi prolif	KDM4C inh	Pf Dd2 inh
CCC(C)CCCCCCCCC1CC(=O)NC(CCC(N)=O)C(=O)NC(CC(C)C)C(=O)NC(CC(C)C)C(=O)NC(C(C)C)C(=O)NC(CC(=O)O)C(=O)NC(CC(C)C)C(=O)NC(C(C)C)C(=O)O1 (stereo not given)	0	.	.	.
CN(C)C(=O)[C@@H]1[C@@H](CO)[C@@H]2Cn3c(ccc(-c4ccccc4)c3=O)[C@H]1N2CC1CCCC1	.	87	0	5
O=C(Nc1ccc(I)cc1C(=O)NCCN1CCOCC1)c1cccnc1	1	.	.	.
CC(C)NC(=O)Nc1cccc2c1O[C@H](CN(C)C(=O)Nc1ccc3c(c1)OCO3)[C@H](C)CN([C@@H](C)CO)C2=O	0	39	1	-83*
C[C@@H]1CN([C@@H](C)CO)C(=O)c2cc(C3=CCCCC3)cnc2O[C@H]1CN(C)C(=O)Cc1ccncc1	.	.	0	-19
C[C@@H]1CN([C@@H](C)CO)C(=O)c2cccc(NC(=O)Nc3ccc(C(F)(F)F)cc3)c2O[C@@H]1CN(C)Cc1ccc(C(=O)Nc2ccccc2N)cc1	.	.	0	-91*
CC(C)OC(=O)N(C)C[C@H]1OCc2ccccc2-c2c(n(C)c3ccccc23)C(=O)N([C@H](C)CO)C[C@H]1C	-2	29	-1	-83*
C[C@@H]1CCCCO[C@@H](CN(C)C(=O)Nc2ccc(F)cc2)[C@@H](C)CN([C@H](C)CO)C(=O)c2cc(NC(=O)Nc3ccc4c(c3)OCO4)ccc2O1	3	-23	0	11
COc1cccc(NC(=O)N(C)C[C@H]2Oc3cc(C#Cc4ccccc4)ccc3S(=O)(=O)N([C@@H](C)CO)C[C@@H]2C)c1	.	121*	-1	-82*
O=C(NO)c1cccc(C(=O)N/N=C/c2cccc3ccccc23)c1	0	.	.	.
COc1cc([C@@H](O)[C@@H](CO[C@@H]2O[C@H](CO)[C@@H](O)[C@H](O)[C@H]2O)Oc2ccc(/C=C/CO)cc2OC)ccc1O	0	.	.	.
C[C@@H]1CN([C@@H](C)CO)C(=O)c2cc(C#CCc3ccccc3)cnc2O[C@H]1CN(C)CC1CCCC1	11	88	9	-86*
O=C(CCCCCC(=O)Nc1ccccc1O)N/N=C/c1ccc(O)cc1	0	.	.	.
Cc1cc2nc(-c3ccc(NC(=O)COc4ccc([N+](=O)[O-])cc4)cc3)oc2cc1C	0	.	.	.
O=C(CCCCC(=O)N/N=C/c1cc(O)ccc1O)NO	88*	.	.	.
